Experimental data published in the RNAGym collection of RNA variant scans (doi:10.1126/science.aae0568).
Variants at the floor of the assay were thinned out.

B1: tRNA (parent)
chain: GUUCCGUUGGCGUAAUGGUAACGCGUCUCCCUCCUAAGGAGAAGACUGCGGGUUCGAGUCCCGUACGGAACG

Variants of: B1
Test: yeast fitness relative to wild type (ratio to wild type); higher = fitter; tRNA-Arg(CCU), competitive growth, 37 C, YPD
Procedure, shortened: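 Variants of the tRNA-Arg(CCU) gene, chemically synthesised with a 3% per-site mutation rate at 69 sites, were placed at the native genomic locus in Saccharomyces cerevisiae. The pooled strains were competed in YPD at 37°C for 24 hours in six parallel replicates. Gene amplicons from the start population and from each end population were read by 100-nucleotide paired-end sequencing. Darwinian fitness relative to wild type came from changes in genotype frequencies; genotypes needed ≥ 100 starting reads, and estimates < 0.5 were set to 0.5.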

Row | Variant | yeast fitness
1 | GUUCCGUUGGCGUAAUGGUAAUGCGCCUCCCUCCUAAGGAGAAGACUGCGGGUUCGAGUCCCGUACGGAACG | 0.667
2 | GUUCCGUUGGCGUAAUGGUAAUGCGUCCCCCUCCUAAGGAGAAGACUGCGGGUACGAGUCCCGUACGGUACG | ≤ 0.5
3 | GUUCCGUUGGCGUAAUGGUAAUGCGUCUCCCUCCUAAGGAGAAGACAGCGGGUUCGAGUCCCGUACGGAGCG | 0.536
4 | GUUCCGUUGGCGUAAUGGUAAUGCGUCUCCCUCCUAAGGAGAAGACUGCGGGUUCGAGCCCCGUACGGAACG | 0.778
5 | GUUCCGUUGGCGUAAUGGUAAUGCGUCUCGCUCCUUAGGAGAAGAGUGCGGGUUCGAGUCCCGUACGGAACG | ≤ 0.5
6 | GUUCCGUUGGCGUAAUGGUAACACGUCUCUCUCCCAAGGAGAAGACUGCGGGUUCGAGUCCCGUACGGAACG | ≤ 0.5
7 | GUUCCGUUGGCGUAAUGGUAAUGCGUCUCCCUCCUAAGGAGAAGACUGCGGAUUCGUGUCCCGUACGGAACG | ≤ 0.5
8 | GUUCCGUUGGCGUAAUGGUAACACGUCUCGCUCCUAAGGAGAAGACUGCGGGUUCGAGUCCCGUACGGAACG | 0.527
9 | GUUCCGUUGGCGUAAUGGUAAUGCGUCUCCCUCCUAAGGAGAAGACUGCGGGUUCGAGUGCCGUACGGAACG | 0.688
10 | GUUCCGUUGGCGUAAUGGUAAUGCGUCUCUCUCCUAAGGAGAAGACUGCGGGUUCGGGUCCCGUACGGAACG | ≤ 0.5
11 | GUUCCGUUGGCGUAAUGGUAACACGUCUCCCUCCUAAGGAGAUGACUGCGGGUUCGAGUCCCGUUCGGAACG | ≤ 0.5
12 | GUUCCGUUGGCGUAAUGGUAAUGCGUCUCUCUUCUAAGGAGAAGCCUGCGGGUUCGAGUCCCGUAUGGAACG | ≤ 0.5
13 | GUUCCGUUGGCGUAAUGGUAACACGUCUGCCUCCUAAGGAGAAGACUGCGGGUUCGGGUCCCGUAGGGAACG | ≤ 0.5
14 | GUUCCGUUGGCGUAAUGGUAAUGCGUCGCCCACCUAAGGAGAAGACUGCGGGUUCGAGUCCCGUACGGAACG | ≤ 0.5
15 | GUUCCGUUGGCGUAAUGGUAAUGCGUCUCCCUCCUAAGGAGAAGACUGGGGGAUCGAGUCCCGUACGGAACG | 0.558
16 | GUUCCGUUGGCGUAAUGGUAAUGCGUCUCCCUCCUAAGGAGAAGACUGCGGAUUCGAGUCUCGUACGGAACG | ≤ 0.5
17 | GUUCCGUUGGCGUAAUGGUAAUGCGUCUCCCUCCCAAGGAGAAGACUGCGGGUUAGAGUCCCGUAUGGAACG | ≤ 0.5
18 | GUUCCGUUGGCGUAAUGGUAAUGCGUCUCCCUCUUAAGAAGAAAACUGCGGGUUCGACUCCCGUCCGGAACG | ≤ 0.5
19 | GUUCCGUUGGCGUAAUGGUAACACGUCUCCCUCCUAAGGAGUAGACUGCGGGUUCGAGUCACGUACGGAACG | ≤ 0.5

Row | Variant | yeast fitness
20 | GUUCCGUUGGCGUAAUGGUAAUGCGUCUCCCUCCUAAGGAGAAGAAUGCGGGUUCGACUCCCGUAUGGAACG | ≤ 0.5
21 | GUUCCGUUGGCGUAAUGGUAAUGCGUCUCCUUCCUAAGGAGAAGUCUGCGGGUUUGAGUCCCGUACGGAUCG | ≤ 0.5
22 | GUUCCGUUGGCGUAAUGGUAAUGCGUCUCCCUCCUAAGGAGAAGACUGCGGAUUAGAGUCCCGUACGGCACG | ≤ 0.5
23 | GUUCCGUUGGCGUAAUGGUAAUGCGACUCCCUCCUAAGGAGAAGACUGCGGGUUCGAGUCCCGUACCGAACG | ≤ 0.5
24 | GUUCCGUUGGCGUAAUGGUAACACGUCUCUCUCCCAAGGAGAAGACUGCGGGUUCGAGUCCAGUACGGAACG | ≤ 0.5
25 | GUUCCGUUGGCGUAAUGGUAACACGUUUCCCUCCUAAGGAGAAGACUGCGGGUUCGAGUGCCGUACAGAACG | 0.549
26 | GUUCCGUUGGCGUAAUGGUAAUGCGUCUCCCUCCUAAGGAGAAGACUGCGGGUUCGAGUCCCAUACGGAACG | 0.81
27 | GUUCCGUUGGCGUAAUGGUAAUGCAGCUCCCUCCUAAGGAGAAGACUGCGGGUUCGAGUCCUGUUCGGAACG | 0.51
28 | GUUCCGUUGGCGUAAUGGUAACACGUCUCCCUCCUAAGGAGACGACUGCGGGUUCGAGUCCCGUAGGGAACG | ≤ 0.5
29 | GUUCCGUUGGCGUAAUGGUAAUGCGUCUCCCUCAUAAGGAGAAGACUGCGGGUUCCUGUCCCGUACGGAACG | ≤ 0.5
30 | GUUCCGUUGGCGUAAUGGUAACACGUCUGCCUCCUAAGGAGAAGUCUGCGGGUUCGAGUCCUGUACGGAACG | ≤ 0.5
31 | GUUCCGUUGGCGUAAUGGUAACACGUCUGCCUCCUAAGGAGAAGUCUGCGGGUUCGAGUGUCGUACGGAACG | 0.557
32 | GUUCCGUUGGCGUAAUGGUAACACGUCUCUCUCCUAAGGAGAAGACUGCGGGUUGGCGUCACGUACGGAACG | ≤ 0.5
33 | GUUCCGUUGGCGUAAUGGUAACACGUCUCCCUCCUAAGGAGAUGACUGCGGGUUCGAGUCCUGUACGGAACG | 0.751
34 | GUUCCGUUGGCGUAAUGGUAACACGUCUCCCUCCUAAGGGGAAGCCUGCGGGUUCGAGUCCCGUACGGAACG | ≤ 0.5
35 | GUUCCGUUGGCGUAAUGGUAAUGCGUCUCGCUCCUAAGGAGAAGACUGCGGGUUCGAGUCUCGUCUGGAACG | ≤ 0.5
36 | GUUCCGUUGGCGUAAUGGUAAUGCGUCUCCCUCCUAAGGAGAAGACUGCGGCUUCGAGUCCCGUACGGAACG | 0.537
37 | GUUCCGUUGGCGUAAUGGUAAUGCGUCUCCCUCCUAAGGAGAAGACUGUGGGUUCGAGUCCCGUACGGAACG | 0.816
38 | GUUCCGUUGGCGUAAUGGUAAUGCGUCUCGCUCCUAAGGAGAAGACUGUGGGUUCGAGUCCCGUACGGAACG | ≤ 0.5
